Measured values pooled from the literature.
Lines come from different studies, so protocols differ.
Organism: Staphylococcus aureus

Oc1c(Cl)cc(Cl)cc1-c1[nH]c(Cl)c(Cl)c1Cl  MIC (microbial growth; ATCC29213 MSSA): 0.29 µM
CN[C@H](CC(C)C)C(=O)N[C@H]1C(=O)N[C@@H](CC(N)=O)C(=O)N[C@H]2C(=O)N[C@H]3C(=O)N[C@H](C(=O)N[C@H](C(=O)O)c4cc(O)cc(O)c4-c4cc3ccc4O)[C@H](O)c3ccc(c(Cl)c3)Oc3cc2cc(c3O[C@@H]2O[C@H](CO)[C@@H](O)[C@H](O)[C@H]2O[C@H]2C[C@](C)(N)[C@H](O)[C@H](C)O2)Oc2ccc(cc2Cl)[C@H]1O  MBC (microbial killing; broth dilution; MRSA; drug-resistant strain): 0.67 µM
COc1c(N2C[C@@H]3CCCN[C@@H]3C2)c(F)cc2c(=O)c(C(=O)O)cn(C3CC3)c12  MIC (microbial growth; ATCC29213): 0.07 µM
C[C@H]1COc2c(N3CCN(C)CC3)c(F)cc3c(=O)c(C(=O)O)cn1c23  MBC (microbial killing; ATCCBAA1717 MRSA): 0.48 µg/mL
COc1c(N2CC3CCCNC3C2)c(F)cc2c(=O)c(C(=O)OCc3cnc([N+](=O)[O-])s3)cn(C3CC3)c12 (stereo not drawn)  MIC (microbial growth; ATCC29213): 0.09 µM
CO[C@@H]1[C@@H](OC(N)=O)[C@@H](O)[C@H](Oc2ccc3c(O)c(NC(=O)c4ccc(O)c(CC=C(C)C)c4)c(=O)oc3c2C)OC1(C)C  MIC (microbial growth; MRSA; drug-resistant strain, clinical isolate): 0.25 µg/mL
O=c1ccc2nc3ccc(OCc4ccc([N+](=O)[O-])o4)cc3oc-2c1  MIC (microbial growth; 24 h): > 32 µg/mL
C[C@@H]1CN2c3c(cc4c(N5C(=O)OC[C@@H]5C)noc4c3F)CC3(C(=O)NC(=O)NC3=O)[C@H]2[C@H](C)O1  MIC (microbial growth; broth dilution; ATCC29213): 1 µg/mL
CN[C@H](CC(C)C)C(=O)N[C@H]1C(=O)N[C@@H](CC(N)=O)C(=O)N[C@H]2C(=O)N[C@H]3C(=O)N[C@H](C(=O)N[C@H](C(=O)O)c4cc(O)cc(O)c4-c4cc3ccc4O)[C@H](O)c3ccc(c(Cl)c3)Oc3cc2cc(c3O[C@@H]2O[C@H](CO)[C@@H](O)[C@H](O)[C@H]2O[C@H]2C[C@](C)(N)[C@H](O)[C@H](C)O2)Oc2ccc(cc2Cl)[C@H]1O  MBC (microbial killing; ATCCBAA1717 MRSA): 1.95 µg/mL
